Two molecules from ChEMBL document CHEMBL4673287, “Synthesis and biological evaluation of novel antipsychotic trans-4-(2-(1,2,4,5-tetrahydro-3H-benzo[d]azepin-3-yl)ethyl)cyclohexan-1-amine derivatives targeting dopamine/serotonin receptor subtypes” (Bioorg Med Chem Lett, 2021) can be followed below.

Each structure is given as a SMILES string.

In assay [1] the target is T1, Adrenergic receptor alpha-1 (Homo sapiens, UniProt P35348+P25100+P35368).
T1 sequence (P35348 whole entry): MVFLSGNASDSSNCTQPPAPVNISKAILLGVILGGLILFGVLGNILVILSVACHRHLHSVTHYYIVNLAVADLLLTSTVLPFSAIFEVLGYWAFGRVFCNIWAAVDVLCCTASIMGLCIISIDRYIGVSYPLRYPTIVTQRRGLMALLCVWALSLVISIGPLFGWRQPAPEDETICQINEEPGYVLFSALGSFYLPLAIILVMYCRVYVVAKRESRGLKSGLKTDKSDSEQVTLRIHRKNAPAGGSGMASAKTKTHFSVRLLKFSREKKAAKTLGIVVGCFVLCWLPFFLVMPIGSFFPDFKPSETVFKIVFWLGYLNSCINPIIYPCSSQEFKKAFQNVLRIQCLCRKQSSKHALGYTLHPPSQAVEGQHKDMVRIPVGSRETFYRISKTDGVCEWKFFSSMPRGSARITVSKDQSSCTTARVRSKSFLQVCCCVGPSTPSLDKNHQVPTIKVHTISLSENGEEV
T1 sequence (P25100 whole entry): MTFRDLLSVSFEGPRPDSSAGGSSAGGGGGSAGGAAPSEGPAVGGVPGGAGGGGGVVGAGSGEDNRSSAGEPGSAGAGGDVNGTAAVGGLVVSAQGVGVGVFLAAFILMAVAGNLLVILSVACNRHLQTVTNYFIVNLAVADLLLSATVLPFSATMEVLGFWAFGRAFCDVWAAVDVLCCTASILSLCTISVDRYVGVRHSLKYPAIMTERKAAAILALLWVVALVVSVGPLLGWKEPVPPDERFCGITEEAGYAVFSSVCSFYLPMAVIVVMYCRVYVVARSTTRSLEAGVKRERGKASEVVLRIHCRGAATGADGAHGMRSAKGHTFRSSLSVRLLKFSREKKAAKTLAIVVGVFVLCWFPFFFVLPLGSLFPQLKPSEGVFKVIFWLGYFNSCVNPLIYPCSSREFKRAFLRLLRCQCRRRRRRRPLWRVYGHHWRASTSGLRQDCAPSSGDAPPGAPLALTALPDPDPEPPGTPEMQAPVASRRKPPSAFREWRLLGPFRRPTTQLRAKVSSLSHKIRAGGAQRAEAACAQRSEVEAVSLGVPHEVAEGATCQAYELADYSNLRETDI
T1 sequence (P35368 whole entry): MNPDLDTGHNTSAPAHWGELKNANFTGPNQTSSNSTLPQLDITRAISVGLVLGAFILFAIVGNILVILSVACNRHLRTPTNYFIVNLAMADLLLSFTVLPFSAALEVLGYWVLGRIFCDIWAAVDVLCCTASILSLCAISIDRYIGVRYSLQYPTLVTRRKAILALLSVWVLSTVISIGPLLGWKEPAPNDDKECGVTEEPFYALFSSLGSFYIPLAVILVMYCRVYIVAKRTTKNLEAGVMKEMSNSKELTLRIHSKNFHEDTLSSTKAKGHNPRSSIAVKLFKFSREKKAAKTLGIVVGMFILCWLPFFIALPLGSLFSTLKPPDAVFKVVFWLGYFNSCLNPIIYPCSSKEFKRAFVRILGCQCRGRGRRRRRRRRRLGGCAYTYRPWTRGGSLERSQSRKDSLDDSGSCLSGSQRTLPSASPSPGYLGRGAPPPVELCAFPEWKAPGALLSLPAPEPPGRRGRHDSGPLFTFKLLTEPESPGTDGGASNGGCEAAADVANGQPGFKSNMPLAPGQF
Description: Binding affinity to adrenergic alpha1 receptor (unknown origin). In kind it is protein assay.

The test system of a further assay is Rattus norvegicus. Description: Antipsychotic activity in orally dosed Sprague-Dawley rat assessed as inhibition of PCP-induced hyperactivity administered 20 mins before PCP stimulation and measured after 1 hr. It counts as functional, organism-based. Conditions: dose 1-10 mg/kg, time 80.0 min. A digest of the protocol: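 Male Sprague-Dawley rats dosed orally 20 min before PCP (5 mg/kg) injection. Locomotor activity recorded for 1 h after PCP, read as total travel distance. Mean ± standard error of the mean, n = 8-10 per group.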

In assay [2] the target is T2, Adrenergic receptor alpha-1 (Rattus norvegicus, UniProt P15823+P23944+P43140).
T2 sequence (P15823 whole entry): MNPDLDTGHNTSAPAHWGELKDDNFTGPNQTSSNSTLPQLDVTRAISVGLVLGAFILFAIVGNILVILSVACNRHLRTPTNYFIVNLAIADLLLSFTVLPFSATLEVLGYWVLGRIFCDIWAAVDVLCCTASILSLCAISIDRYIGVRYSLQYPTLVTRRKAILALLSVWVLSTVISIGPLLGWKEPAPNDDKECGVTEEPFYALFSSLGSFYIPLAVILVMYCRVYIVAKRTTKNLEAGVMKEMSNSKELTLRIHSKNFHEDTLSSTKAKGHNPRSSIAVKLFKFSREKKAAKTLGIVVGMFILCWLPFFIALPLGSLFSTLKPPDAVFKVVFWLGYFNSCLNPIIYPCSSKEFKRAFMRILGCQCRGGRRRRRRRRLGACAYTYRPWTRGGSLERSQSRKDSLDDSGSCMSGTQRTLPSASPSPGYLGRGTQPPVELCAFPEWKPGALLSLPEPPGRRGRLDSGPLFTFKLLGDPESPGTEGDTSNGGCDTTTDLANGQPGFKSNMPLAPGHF
T2 sequence (P23944 whole entry): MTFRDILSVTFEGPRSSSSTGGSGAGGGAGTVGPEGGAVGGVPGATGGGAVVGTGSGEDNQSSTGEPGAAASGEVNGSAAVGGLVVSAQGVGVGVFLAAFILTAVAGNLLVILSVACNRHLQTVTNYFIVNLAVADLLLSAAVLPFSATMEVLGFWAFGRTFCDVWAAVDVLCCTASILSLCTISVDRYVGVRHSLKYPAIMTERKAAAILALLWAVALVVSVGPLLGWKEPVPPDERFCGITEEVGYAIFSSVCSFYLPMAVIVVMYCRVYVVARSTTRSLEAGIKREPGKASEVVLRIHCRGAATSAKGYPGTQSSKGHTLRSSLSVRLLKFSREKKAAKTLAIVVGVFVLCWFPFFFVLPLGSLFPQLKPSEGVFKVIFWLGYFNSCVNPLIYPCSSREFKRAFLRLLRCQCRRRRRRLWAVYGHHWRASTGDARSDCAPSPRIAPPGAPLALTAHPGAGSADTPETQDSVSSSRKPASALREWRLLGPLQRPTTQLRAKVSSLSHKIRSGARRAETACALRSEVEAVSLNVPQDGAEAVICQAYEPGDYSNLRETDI
T2 sequence (P43140 whole entry): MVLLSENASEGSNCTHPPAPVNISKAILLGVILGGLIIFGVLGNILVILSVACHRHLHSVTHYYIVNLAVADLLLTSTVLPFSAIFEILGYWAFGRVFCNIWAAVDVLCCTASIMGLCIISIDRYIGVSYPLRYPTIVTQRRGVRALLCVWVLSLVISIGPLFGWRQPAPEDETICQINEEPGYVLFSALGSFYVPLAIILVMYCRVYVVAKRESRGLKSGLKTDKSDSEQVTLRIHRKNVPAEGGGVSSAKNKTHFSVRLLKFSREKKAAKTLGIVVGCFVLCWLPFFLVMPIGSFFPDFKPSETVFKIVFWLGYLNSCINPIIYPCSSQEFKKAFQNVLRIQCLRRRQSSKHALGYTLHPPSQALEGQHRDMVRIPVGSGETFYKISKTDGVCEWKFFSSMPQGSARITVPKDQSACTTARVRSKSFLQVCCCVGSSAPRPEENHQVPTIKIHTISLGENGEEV
Kind of assay: Displacement of [3H]-prazosin from adrenergic alpha1 in rat cerebral cortex. It counts as tissue-based. A digest of the protocol:
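Eight-concentration displacement curves, two independent experiments in duplicate, value is the mean Ki.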
In general terms: Loss of bound radioactivity is the signal in a displacement assay; it reports binding, not function.

What is called Ki is the equilibrium dissociation constant of an inhibitor or competing ligand from its target.

`CN1CC2c3ccccc3Oc3ccc(Cl)cc3C2C1` (stereo not drawn) [ASENAPINE]: the inhibition constant (Ki) in assay [1] came to 1.2 nM. This lies in the single-digit nanomolar range.

Consider `CN(C)C(=O)N[C@H]1CC[C@H](CCN2CCN(c3cccc(Cl)c3Cl)CC2)CC1` [CARIPRAZINE], for which, in the assay on Rattus norvegicus, the Activity result is “Dose-dependent effect”. The Ki in assay [2] was found to be 155 nM.
